In publication PMC4627538 (Journal of Diabetes Investigation, 2015):
Bridge positions count the residues as written; N and C are the ends. Ends that are not written are not given here.

Tests used:
[1] = test system: maltase glucoamylase (MGAM); assay: Phage ELISA, binding of phage clones to MGAM; parameters: species or system rat; conditions: displayed on phage, judged from ELISA signals, Figure 1
[2] = test system: background proteins (BSA and anti-MGAM antibodies); assay: Phage ELISA, binding of phage clones to background
In short: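 Wells coated overnight at 4°C with anti-MGAM antibodies (5 µg/mL) in PBS, blocked 90 min at room temperature with 2% BSA/PBS, with no MGAM added. 5×10^9 pfu of each phage clone in 0.05% PBST incubated 60 min, then washed five times with 0.1% PBST. Bound phage detected with HRP anti-M13 monoclonal antibody and TMB at A450. Triplicates, mean ± SD.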

Row | binding of phage clones to background proteins [2] | Sequence | affinity towards the target (MGAM), comparison between phage clones [1]
1 | lower background binding | CTHYGFRGC (disulfide 1-9 (inferred)) [C1] | higher affinity towards the target than those obtained with specific elution
2 | lower background binding | CGHHHRDYC (disulfide 1-9 (inferred)) [C2] | higher affinity towards the target than those obtained with specific elution
